Experimental data: ChEMBL document CHEMBL3739303, “Targeting the Src Homology 2 (SH2) Domain of Signal Transducer and Activator of Transcription 6 (STAT6) with Cell-Permeable, Phosphatase-Stable Phosphopeptide Mimics Potently Inhibits Tyr641 Phosphorylation and Transcriptional Activity” (J Med Chem, 2015)
Peptide text beside a SMILES is read from it.

Target: T1, Signal transducer and activator of transcription 6 (Homo sapiens, UniProt P42226)
T1 sequence (P42226 whole entry): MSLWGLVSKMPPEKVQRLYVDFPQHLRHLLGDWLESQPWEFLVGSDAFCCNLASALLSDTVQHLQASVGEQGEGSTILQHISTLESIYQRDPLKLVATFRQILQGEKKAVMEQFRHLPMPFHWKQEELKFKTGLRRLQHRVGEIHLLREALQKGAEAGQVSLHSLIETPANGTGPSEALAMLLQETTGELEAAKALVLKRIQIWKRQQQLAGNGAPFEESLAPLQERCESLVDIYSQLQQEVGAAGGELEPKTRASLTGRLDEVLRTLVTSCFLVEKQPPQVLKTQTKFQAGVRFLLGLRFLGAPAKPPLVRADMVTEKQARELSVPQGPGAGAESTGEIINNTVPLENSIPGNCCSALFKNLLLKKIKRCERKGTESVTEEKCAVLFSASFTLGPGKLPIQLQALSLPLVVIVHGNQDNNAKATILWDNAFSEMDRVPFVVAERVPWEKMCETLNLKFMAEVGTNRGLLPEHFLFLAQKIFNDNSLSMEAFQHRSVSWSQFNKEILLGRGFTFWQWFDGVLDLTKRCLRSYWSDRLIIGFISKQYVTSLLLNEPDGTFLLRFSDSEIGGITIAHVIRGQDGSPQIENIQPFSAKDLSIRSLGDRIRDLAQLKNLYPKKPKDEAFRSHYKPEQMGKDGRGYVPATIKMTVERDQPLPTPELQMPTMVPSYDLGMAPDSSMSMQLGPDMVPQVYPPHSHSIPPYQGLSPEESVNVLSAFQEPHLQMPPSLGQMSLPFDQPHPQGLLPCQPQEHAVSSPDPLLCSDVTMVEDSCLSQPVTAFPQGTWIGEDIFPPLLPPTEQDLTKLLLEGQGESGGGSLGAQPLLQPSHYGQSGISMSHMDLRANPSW
Assay: Inhibition of STAT6 (unknown origin) expressed in Escherichia coli using FAM-Ala-pTyr-Lys-ProPhe-Gln-Asp-Leu-Ile-NH2 as substrate by fluorescence polarization assay
How it was run: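 His6-tagged STAT6 construct (coiled-coil, DNA-binding, linker and SH2 domains), purified by nickel IMAC; competitive FP binding. STAT6 at 480 nM mixed with 20 nM FAM-labelled phosphopeptide probe, then equal volume of serially diluted peptides (from 200 μM) added. Buffer: 50 mM NaCl, 10 mM Hepes, 1 mM Na4EDTA, 2 mM DTT, 1% NP-40. mP plotted against log concentration; IC50 by nonlinear regression; triplicate, three probe preparations; mean ± SD.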

SMILES	IC50 [nM]
C/C(=C\C(=O)N[C@H](C(=O)N1CCC[C@H]1C(=O)N(C)C)C(C)(C)C)c1ccc(OP(=O)(O)O)cc1	740
CC(C)(C)[C@H](NC(=O)/C=C/c1ccc(OP(=O)(O)O)cc1)C(=O)N1CCC[C@H]1C(=O)Nc1ccccc1	1250
CC(=O)N[C@@H](Cc1ccc(OP(=O)(O)O)cc1)C(=O)N[C@@H](CCCCN)C(=O)N1CCC[C@H]1C(=O)N[C@@H](Cc1ccccc1)C(=O)N[C@@H](CCC(N)=O)C(=O)N[C@@H](CC(=O)O)C(=O)N[C@@H](CC(C)C)C(N)=O (HELM PEPTIDE1{[ac].[O=C([C@H](Cc1ccc(OP(=O)(O)O)cc1)N[*:1])[*:2]].K.P.F.Q.D.L.[am]}$$$$V2.0)	2400
C/C(=C\C(=O)N[C@H](C(=O)N(C)CC(=O)N(C)c1ccccc1)C(C)(C)C)c1ccc(OP(=O)(O)O)cc1	270
C/C(=C\C(=O)N[C@H](C(=O)N1CCC[C@H]1C(=O)NCCc1ccccc1)C(C)(C)C)c1ccc(OP(=O)(O)O)cc1	250
CC(C)(C)[C@H](NC(=O)/C=C/c1ccc(OP(=O)(O)O)cc1)C(=O)N1CCC[C@H]1C(=O)N(c1ccccc1)c1ccc(I)cc1	44
CC(=O)N[C@@H](Cc1ccc(OP(=O)(O)O)cc1)C(=O)N[C@@H](CCCCN)C(=O)N1CCC[C@H]1C(=O)N[C@@H](Cc1ccccc1)C(N)=O (HELM PEPTIDE1{[ac].[O=C([C@H](Cc1ccc(OP(=O)(O)O)cc1)N[*:1])[*:2]].K.P.F.[am]}$$$$V2.0)	6100
C/C(=C\C(=O)N[C@H](C(=O)N1CCC[C@H]1C(=O)N(c1ccccc1)c1ccc(I)cc1)C(C)(C)C)c1ccc(OP(=O)(O)O)cc1	28
C/C(=C\C(=O)N[C@H](C(=O)N1CCCC1/C=C/CCc1ccccc1)C(C)(C)C)c1ccc(OP(=O)(O)O)cc1 (some centres undefined)	540
CC(C)(C)[C@H](NC(=O)c1cc2cc(OP(=O)(O)O)ccc2[nH]1)C(=O)N1CCC[C@H]1C(=O)N(c1ccccc1)c1ccc(I)cc1	140
C/C(=C\C(=O)N[C@H](C(=O)N1CCCC1/C=C/c1ccccc1)C(C)(C)C)c1ccc(OP(=O)(O)O)cc1 (some centres undefined)	3430
CC(=O)N[C@@H](Cc1ccc(OP(=O)(O)O)cc1)C(=O)N[C@@H](CCCCN)C(=O)N1CCC[C@H]1C(N)=O (HELM PEPTIDE1{[ac].[O=C([C@H](Cc1ccc(OP(=O)(O)O)cc1)N[*:1])[*:2]].K.P.[am]}$$$$V2.0)	5200
CC(=O)N[C@@H](Cc1ccc(OP(=O)(O)O)cc1)C(=O)N[C@@H](CCCCN)C(=O)N1CCC[C@H]1C(=O)N[C@@H](Cc1ccccc1)C(=O)N[C@@H](CCC(N)=O)C(N)=O (HELM PEPTIDE1{[ac].[O=C([C@H](Cc1ccc(OP(=O)(O)O)cc1)N[*:1])[*:2]].K.P.F.Q.[am]}$$$$V2.0)	4200
C/C(=C\C(=O)N[C@H](C(=O)N(C)[C@@H](C)C(=O)N(C)c1ccccc1)C(C)(C)C)c1ccc(OP(=O)(O)O)cc1	480
NCCCC[C@H](NC(=O)[C@H](Cc1ccc(OP(=O)(O)O)cc1)NC(=O)/C=C/c1ccccc1)C(=O)N1CCC[C@H]1C(=O)N[C@@H](Cc1ccccc1)C(N)=O (HELM PEPTIDE1{[O=C(/C=C/c1ccccc1)[*:2]].[O=C([C@H](Cc1ccc(OP(=O)(O)O)cc1)N[*:1])[*:2]].K.P.F.[am]}$$$$V2.0)	6600
C/C(=C\C(=O)N[C@H](C(=O)N1CCC[C@H]1C(=O)N(C)c1ccccc1)C(C)(C)C)c1ccc(OP(=O)(O)O)cc1	120
C/C(=C\C(=O)N[C@H](C(=O)N1CCC[C@H]1C(=O)NCc1ccccc1)C(C)(C)C)c1ccc(OP(=O)(O)O)cc1	340
C/C(=C\C(=O)N[C@H](C(=O)N1CCCC1CCCCc1ccccc1)C(C)(C)C)c1ccc(OP(=O)(O)O)cc1 (some centres undefined)	1070
CC(=O)N[C@@H](Cc1ccc(OP(=O)(O)O)cc1)C(=O)N[C@@H](CCCCN)C(=O)N1CCC[C@H]1C(=O)N[C@@H](Cc1ccccc1)C(=O)N[C@@H](CCC(N)=O)C(=O)N[C@@H](CC(=O)O)C(N)=O (HELM PEPTIDE1{[ac].[O=C([C@H](Cc1ccc(OP(=O)(O)O)cc1)N[*:1])[*:2]].K.P.F.Q.D.[am]}$$$$V2.0)	4500
